Laboratory results from ChEMBL document CHEMBL5036376, “C20-nor-Abietane and Three Abietane Diterpenoids from Plectranthus mutabilis Leaves as P-Glycoprotein Modulators” (ACS Med Chem Lett, 2022).

Legend:
[1] = Selectivity index, ratio of IC50 for cytotoxicity against human MRC-5 cells to of IC50 for anticancer activity against human NCI-H460 cells; assay type: toxicity, cell-based; settings: for selectivity ratio: MRC-5 cells versus NCI-H460 cells, read-out: Ratio IC50
In short: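 Selectivity index is the MRC-5 IC50 divided by the NCI-H460 IC50. Both come from MTT viability assays over 2–50 μM (compounds) or 2–50 μg/mL (extract).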

NCI-H460 [2] = assay: Anticancer activity against human multi-drug resistant NCI-H460/R cells assessed as reduction in cell viability measured after 72 hrs by MTT assay; assay type: functional, cell-based; settings: NCI-H460, 72 h
In short: (§1)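 MTT read-out of metabolic activity (viability) in sensitive NSCLC NCI-H460, its P-gp-overexpressing MDR subline NCI-H460/R and normal embryonic lung fibroblasts MRC-5. Isolated diterpenes were tested at 2, 5, 10, 20 and 50 μM and acetone extract at 2, 5, 10, 20 and 50 μg/mL. IC50 was reported in μM for compounds and μg/mL for extract.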

MRC5 = assay: Cytotoxicity against human MRC-5 cells assessed as reduction in cell viability measured after 72 hrs by MTT assay; assay type: cell-based; settings: MRC5, 72 h; in short: as §1
NCI-H460 [3] = assay: Anticancer activity against human NCI-H460 cells assessed as reduction in cell viability measured after 72 hrs by MTT assay; assay type: functional, cell-based; settings: NCI-H460, 72 h; in short: as §1
[4] = target: T1, ATP-dependent translocase ABCB1 (Homo sapiens, UniProt P08183); assay: Stimulation of P-gp in human multidrug resistant NCI-H460/R cells assessed as fluorescence activity ratio at 0.05 uM […] by Rho123 accumulation assay relative to control; settings: nci-h460, 1.2 h
T1 sequence (P08183 whole entry): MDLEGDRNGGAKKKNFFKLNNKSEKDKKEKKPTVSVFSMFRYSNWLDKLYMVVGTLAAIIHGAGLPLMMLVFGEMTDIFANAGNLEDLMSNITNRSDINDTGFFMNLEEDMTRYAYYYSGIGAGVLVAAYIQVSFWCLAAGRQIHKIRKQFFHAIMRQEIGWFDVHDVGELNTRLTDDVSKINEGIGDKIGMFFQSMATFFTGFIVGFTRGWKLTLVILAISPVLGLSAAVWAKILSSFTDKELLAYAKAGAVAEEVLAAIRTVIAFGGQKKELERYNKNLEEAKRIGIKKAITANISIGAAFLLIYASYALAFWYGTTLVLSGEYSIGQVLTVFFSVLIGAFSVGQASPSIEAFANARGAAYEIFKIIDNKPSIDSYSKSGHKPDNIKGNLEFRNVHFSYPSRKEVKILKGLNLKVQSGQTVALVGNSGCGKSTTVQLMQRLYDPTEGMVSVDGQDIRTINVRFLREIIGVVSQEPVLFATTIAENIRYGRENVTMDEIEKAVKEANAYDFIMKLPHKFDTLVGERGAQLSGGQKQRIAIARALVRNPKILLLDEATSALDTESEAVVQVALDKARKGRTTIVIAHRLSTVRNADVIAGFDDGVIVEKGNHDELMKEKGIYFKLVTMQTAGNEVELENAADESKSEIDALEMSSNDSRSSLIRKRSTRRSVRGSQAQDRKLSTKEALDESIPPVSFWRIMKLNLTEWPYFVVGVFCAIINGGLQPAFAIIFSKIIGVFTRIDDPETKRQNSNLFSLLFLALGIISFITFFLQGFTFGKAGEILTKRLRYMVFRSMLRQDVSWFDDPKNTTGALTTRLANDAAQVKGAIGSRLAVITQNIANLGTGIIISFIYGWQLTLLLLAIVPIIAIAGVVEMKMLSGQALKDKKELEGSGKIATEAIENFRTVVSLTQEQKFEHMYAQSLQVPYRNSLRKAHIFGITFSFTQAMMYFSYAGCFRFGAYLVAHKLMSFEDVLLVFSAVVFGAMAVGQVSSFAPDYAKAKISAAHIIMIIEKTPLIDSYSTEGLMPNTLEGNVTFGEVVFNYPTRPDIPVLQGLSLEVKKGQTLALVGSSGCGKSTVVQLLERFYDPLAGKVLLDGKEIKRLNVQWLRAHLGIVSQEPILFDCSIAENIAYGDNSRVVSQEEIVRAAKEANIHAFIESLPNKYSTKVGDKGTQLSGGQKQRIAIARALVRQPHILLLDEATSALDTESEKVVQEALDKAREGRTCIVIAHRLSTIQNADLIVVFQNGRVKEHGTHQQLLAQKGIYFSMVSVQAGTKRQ

[5] = Selectivity index, ratio of mean fluorescence intensity for stimulation of P-gp in human multidrug resistant NCI-H460/R cells to mean fluorescence intensity for stimulation of P-gp in human NCI-H460 cells assessed as decrease in Rho123 accumulation at 0.05 uM for […]; assay type: functional
[6] = target: T1, ATP-dependent translocase ABCB1; assay: Stimulation of P-gp in human multidrug resistant NCI-H460/R cells assessed as decrease in Rho123 accumulation by measuring mean fluorescence intensity at 0.05 uM incubated for 72 hour followed by rhodamine 123 measured after 30 mins by flow cytometry; settings: nci-h460, 72 h
In short: (§2)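 NCI-H460/R cells treated with the test agent for 72 h, then loaded with Rho123 for 30 min; intracellular mean fluorescence intensity (MFI) measured. References are untreated NCI-H460/R (MDR control) and parental NCI-H460 (sensitive control). FAR = MFI treated/MFI MDR control; SI = MFI treated × 100/MFI sensitive control; mean ± SE. Tariquidar is the P-gp inhibitor comparator.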

[7] = target: T1, ATP-dependent translocase ABCB1; assay: Stimulation of P-gp in human multidrug resistant NCI-H460/R cells assessed as fluorescence activity ratio at 50 uM for 30 mins by Rho123 accumulation assay relative to control; settings: nci-h460, 0.5 h
In short: (§3)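 Rho123 and test agent given together to NCI-H460/R cells for 30 min, then mean fluorescence intensity (MFI) read. FAR = MFI of treated MDR cells / MFI of untreated MDR cells. SI = (MFI of treated MDR cells × 100) / MFI of untreated sensitive NCI-H460 cells. Tariquidar was the P-gp inhibition control. Mean ± SE.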

[8] = target: T1, ATP-dependent translocase ABCB1; assay: Stimulation of P-gp in human multi-drug resistant NCI-H460/R cells assessed as decrease in Rho123 accumulation by measuring mean fluorescence intensity at 50 uM incubated for 30 mins in presence of rhodamine 123 by flow cytometry; settings: nci-h460, 0.5 h
In short: (§4)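 NCI-H460/R (P-gp-overexpressing NSCLC) cells exposed to the test agent together with Rho123 for 30 min; mean fluorescence intensity (MFI) read. Untreated NCI-H460/R serve as MDR control and parental NCI-H460 as sensitive control. FAR = MFI treated/MFI MDR control; SI = MFI treated × 100/MFI sensitive control; mean ± SE. Tariquidar is the P-gp inhibition positive control.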

[9] = Selectivity index, ratio of mean fluorescence intensity for stimulation of P-gp in human multidrug resistant NCI-H460/R cells to mean fluorescence intensity for stimulation of P-gp in human NCI-H460 cells assessed as decrease in Rho123 accumulation at 50 uM for 30 mins; assay type: functional; settings: 0.5 h; in short: as §3
[10] = target: T1, ATP-dependent translocase ABCB1; assay: Stimulation of P-gp in human multidrug resistant NCI-H460/R cells assessed as fluorescence activity ratio at 10 uM for 72 mins by Rho123 accumulation assay relative to control; settings: nci-h460, 1.2 h
[11] = Selectivity index, ratio of mean fluorescence intensity for stimulation of P-gp in human multidrug resistant NCI-H460/R cells to mean fluorescence intensity for stimulation of P-gp in human NCI-H460 cells assessed as decrease in Rho123 accumulation at 5 uM for 72 mins; assay type: functional; settings: 1.2 h
[12] = target: T1, ATP-dependent translocase ABCB1; assay: Stimulation of P-gp in human multidrug resistant NCI-H460/R cells assessed as fluorescence activity ratio at 5 uM for 72 mins by Rho123 accumulation assay relative to control; settings: nci-h460, 1.2 h
[13] = target: T1, ATP-dependent translocase ABCB1; assay: Stimulation of P-gp in human multidrug resistant NCI-H460/R cells assessed as decrease in Rho123 accumulation by measuring mean fluorescence intensity at 10 uM incubated for 72 hrs followed by rhodamine 123 measured after 30 mins by flow cytometry; settings: nci-h460, 72.5 h; in short: as §2
[14] = target: T1, ATP-dependent translocase ABCB1; assay: Stimulation of P-gp in human multidrug resistant NCI-H460/R cells assessed as fluorescence activity ratio at 10 uM for 30 mins by Rho123 accumulation assay relative to control; settings: nci-h460, 0.5 h
[15] = target: T1, ATP-dependent translocase ABCB1; assay: Stimulation of P-gp in human multidrug resistant NCI-H460/R cells assessed as decrease in Rho123 accumulation by measuring mean fluorescence intensity at 5 uM incubated for 72 hrs followed by rhodamine 123 measured after 30 mins by flow cytometry; settings: nci-h460, 72.5 h; in short: as §2
[16] = Selectivity index, ratio of mean fluorescence intensity for stimulation of P-gp in human multidrug resistant NCI-H460/R cells to mean fluorescence intensity for stimulation of P-gp in human NCI-H460 cells assessed as decrease in Rho123 accumulation at 5 uM for 30 mins; assay type: functional; settings: 0.5 h
[17] = target: T1, ATP-dependent translocase ABCB1; assay: Stimulation of P-gp in human multi drug resistant NCI-H460/R cells assessed as decrease in Rho123 accumulation by measuring mean fluorescence intensity at 10 uM incubated for 30 mins in presence of rhodamine 123by flow cytometry; settings: nci-h460, 0.5 h; in short: as §4
[18] = Selectivity index, ratio of mean fluorescence intensity for stimulation of P-gp in human multidrug resistant NCI-H460/R cells to mean fluorescence intensity for stimulation of P-gp in human NCI-H460 cells assessed as decrease in Rho123 accumulation at 10 uM for 72 mins; assay type: functional; settings: 1.2 h
[19] = target: T1, ATP-dependent translocase ABCB1; assay: Stimulation of P-gp in human multi-drug resistant NCI-H460/R cells assessed as decrease in Rho123 accumulation by measuring mean fluorescence intensity at 5 uM incubated for 30 mins in presence of rhodamine 123 by flow cytometry; settings: nci-h460, 0.5 h; in short: as §4
[20] = target: T1, ATP-dependent translocase ABCB1; assay: Stimulation of P-gp in human multidrug resistant NCI-H460/R cells assessed as fluorescence activity ratio at 5 uM for 30 mins by Rho123 accumulation assay relative to control; settings: nci-h460, 0.5 h
[21] = Selectivity index, ratio of mean fluorescence intensity for stimulation of P-gp in human multidrug resistant NCI-H460/R cells to mean fluorescence intensity for stimulation of P-gp in human NCI-H460 cells assessed as decrease in Rho123 accumulation at 10 uM for 30 mins; assay type: functional; settings: 0.5 h

Compound | selectivity ratio [1] | IC50 (NCI-H460 [2]) [µM] | IC50 (MRC5) [µM] | IC50 (NCI-H460 [3]) [µM] | Ratio [10] | Selectivity Index [11] | Ratio [12] | Flu intensity [13] | Ratio [14] | Flu intensity [15] | Selectivity Index [16] | Flu intensity [17] | Selectivity Index [18] | Flu intensity [19] | Ratio [20] | Selectivity Index [21] | also measured
CC(=O)O[C@H]1C(=O)[C@@]2(C)[C@H]([C@H](OC(=O)c3ccccc3)[C@]3(O)C[C@H](OC(=O)[C@H](O)[C@@H](NC(=O)c4ccccc4)c4ccccc4)C(C)=C1C3(C)C)[C@]1(OC(C)=O)CO[C@@H]1C[C@@H]2O [PACLITAXEL] | 872 | 0.117 | 0.523 | 0.0006 | – | – | – | – | – | – | – | – | – | – | – | – | –
COc1cc2c(cc1OC)CN(CCc1ccc(NC(=O)c3cc(OC)c(OC)cc3NC(=O)c3cnc4ccccc4c3)cc1)CC2 [TARIQUIDAR] | – | – | – | – | – | – | – | – | – | – | – | – | – | – | – | – | Ratio [4]: 3.7; Selectivity Index [5]: 121.16; Flu intensity [6]: 3004; Ratio [7]: 3.7; Flu intensity [8]: 3004; Selectivity Index [9]: 121.16
CC(C)C1=C(O)C(=O)C2=C(C(=O)C(O)=C3C(C)(C)CCC[C@]23C)C1=O | 2 | 20.4 | 44.1 | 23 | 0.3 | 11.18 | 0.34 | 242 | 1.93 | 277.3 | 31.13 | 991.3 | 9.76 | 669.6 | 1.3 | 46.09 | –
CC(C)c1cc2c(c(O)c1O)[C@@]1(O)CCCC(C)(C)[C@@H]1C(=O)C2=O | – | > 50 | > 50 | > 50 | 0.31 | 10.72 | 0.33 | 254.5 | 1.12 | 265.9 | 27.68 | 573 | 10.26 | 595.3 | 1.16 | 26.64 | Ratio IC50 [1]: Not Active
CC(C)c1c(O)c(O)c2c(c1O)C(=O)C(O)=C1C(C)(C)CCC[C@@]12C | 2.5 | 14.5 | 35.5 | 14.1 | 0.14 | 7 | 0.21 | 109.7 | 0.49 | 173.5 | 58.52 | 253 | 4.43 | 1258.8 | 2.45 | 11.76 | –
COc1cccc2c1C(=O)c1c(O)c3c(c(O)c1C2=O)C[C@@](O)(C(=O)CO)C[C@@H]3O[C@H]1C[C@H](N)[C@H](O)[C@H](C)O1 [DOXORUBICIN] | – | 1.62 | – | – | – | – | – | – | – | – | – | – | – | – | – | – | –
CC(C)C1=C(O)C(=O)[C@@]23O[C@@]2(C(=O)C(O)=C2C(C)(C)CCC[C@@]23C)C1=O | 2 | 17.3 | 40.2 | 20.2 | 0.34 | 11.68 | 0.36 | 276.6 | 1.3 | 289.7 | 33.08 | 666.1 | 11.16 | 711.6 | 1.39 | 30.97 | –
